Active and inactive are the calls of the source. The rule behind the calls is not given here.
What was measured:
Mus musculus [1] = test: Toxicity in human MDA-MB-231 cells xenografted BALB/c nu mouse assessed as signs of organ toxicity at 90 mg/kg, po qd for 19 days; assay type: organism-based; parameters: dose 90 mg/kg, route oral; settings: in vivo, 456 h
Mus musculus [2] = test: Toxicity in human HCT116 cells xenografted BALB/c nu mouse assessed as signs of organ toxicity at 60 mg/kg, po qd for 19 days; assay type: organism-based, HCT-116; parameters: dose 60 mg/kg, route oral; settings: in vivo, 456 h
[3] = Stability in artificial gastric juice; assay type: physicochemical; settings: simulated gi fluid
[4] = Stability in artificial intestinal juice; assay type: physicochemical; settings: simulated gi fluid
Mus musculus [5] = test: Toxicity in mouse H22 cells xenografted Kunming mouse assessed as change in body weight at 90 mg/kg, po qd for 19 days; assay type: organism-based; parameters: dose 90 mg/kg, route oral; settings: in vivo, 456 h
Mus musculus [6] = test: Toxicity in mouse H22 cells xenografted Kunming mouse assessed as change in body weight at 60 mg/kg, po qd for 19 days; assay type: organism-based; parameters: dose 60 mg/kg, route oral; settings: in vivo, 456 h
Mus musculus [7] = test: Toxicity in mouse H22 cells xenografted Kunming mouse assessed as signs of organ toxicity at 90 mg/kg, po qd for 19 days; assay type: organism-based; parameters: dose 90 mg/kg, route oral; settings: in vivo, 456 h
MDA-MB-231 [8] = test: Cell cycle arrest in human MDA-MB-231 cells assessed as accumulation at G2 phase at 2 to 5 uM after 48 hrs using propidium iodide staining by flow cytometric analysis; assay type: functional, cell-based
Summary of the method: (§1)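 MDA-MB-231 cells were seeded at 4 × 10^5 per well and incubated overnight, then treated for 48 h. Cells were fixed overnight in 70% ethanol phosphate buffer and washed twice with PBS. They were treated with DNase-free RNase A (1 mg/mL) for 30 min, then stained with propidium iodide for 30 min in the dark at room temperature. DNA content was read by FACScan flow cytometry.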

MDA-MB-231 [9] = test: Cell cycle arrest in human MDA-MB-231 cells assessed as accumulation at G1 phase at 0.5 uM after 48 hrs using propidium iodide staining by flow cytometric analysis; assay type: functional, cell-based; summary of the method: as §1
MDA-MB-231 [10] = test: Antitumor activity against human MDA-MB-231 cells xenografted in BALB/c nu mouse assessed as tumor growth inhibition at 90 mg/kg, ip qd for 19 days relative to control; assay type: functional; settings: route intraperitoneal
MDA-MB-231 [11] = test: Antitumor activity against human MDA-MB-231 cells xenografted in BALB/c nu mouse assessed as tumor growth inhibition at 90 mg/kg, po qd for 19 days relative to control; assay type: functional
MDA-MB-231 [12] = test: Antitumor activity against human MDA-MB-231 cells xenografted in BALB/c nu mouse assessed as tumor growth inhibition at 60 mg/kg, ip qd for 19 days relative to control; assay type: functional; settings: route intraperitoneal
Summary of the method: (§2)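 Female athymic BALB/c-nu mice, 5–6 weeks old, were inoculated subcutaneously in the right flank with RPMI1640/10% FBS-cultured tumor cells (5 × 10^6 for MDA-MB-231). At about 100 mm3 (~10 days), mice were randomized 6 per group and dosed orally or intraperitoneally for 19 days. Vehicle controls received PBS containing DMSO. TGI = (control − treated mean tumor weight)/control mean tumor weight, at end of treatment.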

HCT-116 = test: Antitumor activity against human HCT116 cells xenografted in BALB/c nu mouse assessed as tumor growth inhibition at 60 mg/kg, po qd for 19 days relative to control; assay type: functional; summary of the method: as §2
Mus musculus [13] = test: Toxicity in human MDA-MB-231 cells xenografted BALB/c nu mouse assessed as change in body weight at 90 mg/kg, po qd for 19 days; assay type: organism-based; parameters: dose 90 mg/kg, route oral; settings: in vivo, 456 h
Summary of the method: (§3)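 Female BALB/c-nu mice, 5–6 weeks old, bearing subcutaneous right-flank xenografts. Mice were randomized 6 per group at about 100 mm3 tumor size. Dosing was oral or intraperitoneal for 19 days; controls received an equal volume of PBS containing DMSO. Body weight was monitored regularly during treatment, and tumors were measured by caliper every three days.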

Mus musculus [14] = test: Toxicity in human MDA-MB-231 cells xenografted BALB/c nu mouse assessed as change in body weight at 60 mg/kg, ip qd for 19 days; assay type: organism-based; parameters: dose 60 mg/kg, route intraperitoneal; settings: in vivo, 456 h; summary of the method: as §3
Mus musculus [15] = test: Toxicity in human HCT116 cells xenografted BALB/c nu mouse assessed as change in body weight at 90 mg/kg, po qd for 19 days; assay type: organism-based, HCT-116; parameters: dose 90 mg/kg, route oral; settings: in vivo, 456 h; summary of the method: as §3
Mus musculus [16] = test: Toxicity in human HCT116 cells xenografted BALB/c nu mouse assessed as change in body weight at 60 mg/kg, po qd for 19 days; assay type: organism-based, HCT-116; parameters: dose 60 mg/kg, route oral; settings: in vivo, 456 h; summary of the method: as §3
Mus musculus [17] = test: Toxicity in human MDA-MB-231 cells xenografted BALB/c nu mouse assessed as signs of organ toxicity at 90 mg/kg, ip qd for 19 days; assay type: organism-based; parameters: dose 90 mg/kg, route intraperitoneal; settings: in vivo, 456 h
Histone deacetylase = test: Inhibition of HDAC in human HeLa cell nuclear extracts using Boc-Lys (acetyl)-AMC as substrate after 30 mins by fluorescence assay; assay type: protein assay
Summary of the method: (§4)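 Enzyme (HeLa nuclear extract, HDAC6 or HDAC8) preincubated 5 min with a series of compound concentrations. Fluorogenic Boc-Lys(acetyl)-AMC substrate then added and incubated 37 °C for 30 min. Reaction stopped with developer containing trypsin and TSA, 20 min at 37 °C. Fluorescence read at ex 390/em 460 nm. Inhibition taken relative to control wells; IC50 from regression of concentration/inhibition data.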

Histone deacetylase 8 = biological target: T1, Histone deacetylase 8 (Homo sapiens, UniProt Q9BY41); test: Inhibition of HDAC8 using Boc-Lys (acetyl)-AMC as substrate after 30 mins by fluorescence assay; summary of the method: as §4
T1 sequence (Q9BY41 whole entry): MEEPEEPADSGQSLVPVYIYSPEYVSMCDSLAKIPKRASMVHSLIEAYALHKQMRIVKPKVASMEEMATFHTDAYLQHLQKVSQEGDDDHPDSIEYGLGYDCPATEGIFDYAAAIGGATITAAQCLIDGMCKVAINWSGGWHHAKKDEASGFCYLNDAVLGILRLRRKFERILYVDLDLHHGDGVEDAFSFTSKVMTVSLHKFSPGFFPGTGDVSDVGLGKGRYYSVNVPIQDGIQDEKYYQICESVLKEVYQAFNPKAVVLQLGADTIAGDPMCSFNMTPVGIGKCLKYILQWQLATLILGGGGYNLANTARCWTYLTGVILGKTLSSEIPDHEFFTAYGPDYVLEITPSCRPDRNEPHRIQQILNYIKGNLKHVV

MCF7 = test: Antiproliferative activity against human MCF7 cells after 48 hrs by MTT assay; assay type: functional, cell-based; settings: MCF7, 48 h
HeLa = test: Antiproliferative activity against human HeLa cells after 48 hrs by MTT assay; assay type: functional, cell-based
Summary of the method: (§5)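 Cells kept in RPMI1640 with 10% FBS at 37 °C, 5% CO2. Cells were passaged into 96-well plates the day before dosing and left ≥4 h before compound addition. Exposure was 48 h, then 0.5% MTT for 4 h. Formazan was extracted with DMSO for 15 min and read at 570 nm. IC50 was derived from inhibition ratios; mean of three experiments.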

NB-4 = test: Antiproliferative activity against human NB4 cells after 48 hrs by MTT assay; assay type: functional, cell-based; settings: NB-4, 48 h; summary of the method: as §5
HL-60 = test: Antiproliferative activity against human HL60 cells after 48 hrs by MTT assay; assay type: functional, cell-based; settings: HL-60, 48 h; summary of the method: as §5
[18] = Mus musculus, MDA-MB-231, ip, 456 h, read-out: TGI

CC[C@H](C)[C@H](NC(=O)CC(C)(C)C)C(=O)N1Cc2cc(OCC(=O)NO)ccc2C[C@H]1C(=O)Nc1ccc(OC)cc1
Activity (Mus musculus [1]): Non-toxic | Activity (Mus musculus [2]): Non-toxic | Stability [3]: Stable | Stability [4]: Stable | Activity (Mus musculus [5]): Non-toxic | Activity (Mus musculus [6]): Non-toxic | Activity (Mus musculus [7]): Non-toxic | Activity (MDA-MB-231 [8]): Active | Activity (MDA-MB-231 [9]): Active | inhibition in vivo at 90 mg/kg (MDA-MB-231 [10]; [18]): 51% | T/C (MDA-MB-231 [10]): 37% | T/C (MDA-MB-231 [11]): 30% | inhibition in vivo at 90 mg/kg (MDA-MB-231 [11]; Mus musculus, MDA-MB-231, 456 h, read-out: TGI): 66% | inhibition in vivo at 60 mg/kg (MDA-MB-231 [12]; [18]): 45% | T/C (MDA-MB-231 [12]): 62% | T/C (HCT-116): 85% | inhibition in vivo at 60 mg/kg (HCT-116; Mus musculus, HCT-116, 456 h, read-out: TGI): 32% | Activity (Mus musculus [13]): Non-toxic | Activity (Mus musculus [14]): Non-toxic | Activity (Mus musculus [15]): Non-toxic | Activity (Mus musculus [16]): Non-toxic | Activity (Mus musculus [17]): Non-toxic | IC50 (Histone deacetylase): 0.052 µM | IC50 (Histone deacetylase 8): 146 nM | IC50 (MCF7): 3.2 µM | IC50 (HeLa): 56.1 µM | IC50 (NB-4): 2690 nM | IC50 (HL-60): 65.8 µM

— ChEMBL document CHEMBL1828628, “Discovery of a tetrahydroisoquinoline-based hydroxamic acid derivative (ZYJ-34c) as histone deacetylase inhibitor with potent oral antitumor activities” (J Med Chem, 2011)
